Drawing on ChEMBL document CHEMBL1151434 (Antimicrob Agents Chemother, 2007), this text covers Drug uptake and MIC for six compounds.

≈ marks a conversion by molar mass, not a printed value.

Data set [1] is described as follows: Biodistribution in healthy human epithelial lining fluid assessed as drug accumulation at 500 mg. The class given is ADME, organism-based. The conditions noted are these: in vivo.
For a further data set, the system named is Chlamydia psittaci 6BC. As to the kind of experiment: Antibacterial activity against 0.01 MOI wild type Chlamydia psittaci 6BC BCRB infected in mouse L2 cells treated 2 hrs after infection measured on day 7 by plaque assay. The class given is functional. Put shortly: (§1)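 Susceptibility measured in a plaque assay on confluent mouse fibroblast L2 cell monolayers in 60-mm dishes. The inoculum was 10^5 chlamydial PFU, equal to an MOI of 0.01. MIC was taken as the drug concentration that inhibited development of these 10^5 PFU.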

For data set [2], the system named is Chlamydia trachomatis. As to the kind of experiment: Antibacterial activity against 0.01 MOI wild type Chlamydia trachomatis L2/LGV/434/Bu infected in mouse L2 cells treated 2 hrs after infection measured on day 7 by plaque assay. It counts as functional. The method, boiled down: as §1
Data set [3] has as its system Chlamydia trachomatis. Kind of data set: Antibacterial activity against azithromycin-tolerant 0.01 MOI Chlamydia trachomatis L2AZM#23 harboring mutation in bacterial ribosomal protein L4 infected in mouse L2 cells treated 2 hrs after infection measured on day 7 by plaque assay. The class given is functional. Put shortly:
as §1

Data set [4] relates to Chlamydia trachomatis. Kind of data set: Antibacterial activity against azithromycin-tolerant 0.01 MOI Chlamydia trachomatis L2AZM#31 harboring mutation in bacterial ribosomal protein L4 infected in mouse L2 cells treated 2 hrs after infection measured on day 7 by plaque assay. The class given is functional. The method, boiled down: as §1

As to `CC[C@H]1OC(=O)[C@H](C)[C@@H](O[C@H]2C[C@@](C)(OC)[C@@H](O)[C@H](C)O2)[C@H](C)[C@@H](O[C@@H]2O[C@H](C)C[C@H](N(C)C)[C@H]2O)[C@](C)(O)C[C@@H](C)CN(C)[C@H](C)[C@@H](O)[C@]1(C)O` [AZITHROMYCIN], in data set [1], the Drug uptake was found to be 2 µg/mL. In addition, the MIC came to 0.1 µg/mL (≈ 0.134 µM) in the data set on Chlamydia psittaci 6BC, 0.1 µg/mL (≈ 0.134 µM) with Chlamydia trachomatis [2], 0.8 µg/mL (≈ 1.07 µM) with Chlamydia trachomatis [3] and 0.8 µg/mL (≈ 1.07 µM) with Chlamydia trachomatis [4].
Take `O=C(N[C@H](CO)[C@H](O)c1ccc([N+](=O)[O-])cc1)C(Cl)Cl` [CHLORAMPHENICOL]: the MIC with Chlamydia trachomatis [2], against Chlamydia trachomatis [3] and against Chlamydia trachomatis [4] was 0.4 µg/mL (≈ 1.24 µM) each time.
Regarding `CCC[C@@H]1C[C@@H](C(=O)N[C@@H]([C@H]2O[C@H](SC)[C@H](O)[C@@H](O)[C@H]2O)[C@H](C)Cl)N(C)C1` [CLINDAMYCIN], the MIC in the data set with Chlamydia psittaci 6BC was 0.4 µg/mL (≈ 0.941 µM); in the data set with Chlamydia trachomatis [2], 0.125 µg/mL (≈ 0.294 µM); with Chlamydia trachomatis [3], 0.5 µg/mL (≈ 1.18 µM); against Chlamydia trachomatis [4], 0.5 µg/mL (≈ 1.18 µM).
On to `CC[C@H]1OC(=O)[C@H](C)[C@@H](O[C@H]2C[C@@](C)(OC)[C@@H](O)[C@H](C)O2)[C@H](C)[C@@H](O[C@@H]2O[C@H](C)C[C@H](N(C)C)[C@H]2O)[C@](C)(O)C[C@@H](C)C(=O)[C@H](C)[C@@H](O)[C@]1(C)O` [ERYTHROMYCIN], for which the MIC in the data set on Chlamydia psittaci 6BC worked out at 0.2 µg/mL (≈ 0.273 µM); with Chlamydia trachomatis [2] it was 0.2 µg/mL (≈ 0.273 µM); with Chlamydia trachomatis [3], 0.8 µg/mL (≈ 1.09 µM); against Chlamydia trachomatis [4], 0.8 µg/mL (≈ 1.09 µM).
With `CO[C@@H]1[C@@H](O[C@@H]2O[C@H](C)[C@@H](O[C@H]3C[C@@](C)(O)[C@@H](OC(=O)CC(C)C)[C@H](C)O3)[C@H](N(C)C)[C@H]2O)[C@@H](CC=O)C[C@@H](C)[C@@H](O)/C=C/C=C/C[C@@H](C)OC(=O)C[C@H]1OC(C)=O` [JOSAMYCIN], the MIC was determined as 0.05 µg/mL (≈ 0.0604 µM) with Chlamydia psittaci 6BC, 0.05 µg/mL (≈ 0.0604 µM) against Chlamydia trachomatis [2], 0.2 µg/mL (≈ 0.242 µM) in the data set with Chlamydia trachomatis [3] and 0.2 µg/mL (≈ 0.242 µM) with Chlamydia trachomatis [4].
Regarding SPIRAMYCIN, the MIC in the data set with Chlamydia psittaci 6BC was determined as 1 µg/mL; against Chlamydia trachomatis [2], 0.8 µg/mL; in the data set with Chlamydia trachomatis [3], 4 µg/mL; against Chlamydia trachomatis [4], 4 µg/mL.
